In ChEMBL document CHEMBL1275500, “Characterization of the new metallo-beta-lactamase VIM-13 and its integron-borne gene from a Pseudomonas aeruginosa clinical isolate in Spain” (Antimicrob Agents Chemother, 2008):
pIC50: −log10 of the molar value. Converted amounts (≈) assume the structure as drawn.

Key:
Escherichia coli [1] = assay: Antimicrobial activity against Escherichia coli XL1-Blue harboring pUCP carrying VIM-13 gene by Etest method; assay type: functional
Procedure, shortened: (§1)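 Etest MICs of piperacillin, piperacillin-tazobactam, ceftazidime, cefepime, cefotaxime, aztreonam, imipenem and meropenem, run per manufacturer's recommendations. Strains were E. coli XL1-Blue or P. aeruginosa PAO1 carrying pUCP24-derived plasmids with blaVIM-1 or blaVIM-13 (cloned by EcoRI) inserted in the lacZ-promoter orientation. E. coli transformants were selected on 10 μg/ml gentamicin MacConkey agar; PAO1 electroporants were selected on 50 μg/ml gentamicin LB agar.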

Escherichia coli [2] = assay: Antimicrobial activity against Escherichia coli XL1-Blue by Etest method; assay type: functional
Pseudomonas aeruginosa [3] = assay: Antimicrobial activity against Pseudomonas aeruginosa PAO1 harboring pUCP carrying VIM-1 gene by Etest method; assay type: functional; procedure, shortened: as §1
Escherichia coli [4] = assay: Antimicrobial activity against Escherichia coli XL1-Blue harboring pUCP carrying VIM-1 gene by Etest method; assay type: functional; procedure, shortened: as §1
Pseudomonas aeruginosa [5] = assay: Antimicrobial activity against Pseudomonas aeruginosa isolate PA-SL2 harboring blaVIM-13 gene by Etest method; assay type: functional
Pseudomonas aeruginosa [6] = assay: Antimicrobial activity against Pseudomonas aeruginosa PAO1 by Etest method; assay type: functional
Pseudomonas aeruginosa [7] = assay: Antimicrobial activity against Pseudomonas aeruginosa PAO1 harboring pUCP carrying VIM-13 gene by Etest method; assay type: functional; procedure, shortened: as §1
Pseudomonas aeruginosa [8] = assay: Antimicrobial activity against Pseudomonas aeruginosa isolate PA-SD2 harboring blaVIM-1 gene by Etest method; assay type: functional
[9] = target: Class B carbapenemase VIM-13 (Pseudomonas aeruginosa, UniProt Q2HY42); assay: Inhibition of Pseudomonas aeruginosa VIM-13 beta-lactamase after 10 mins
Procedure, shortened: (§2)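 Zn2+-removal inactivation of purified VIM-1 or VIM-13, tested with varied concentrations of EDTA, dipicolinic acid or 1,10-o-phenanthroline. Enzyme and chelator were incubated 10 min at 20°C in 50 mM HEPES pH 7.5 with 20 μg/ml BSA, then 100 μM imipenem hydrolysis was measured as the reporter. IC50 is the chelator level halving hydrolytic activity.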

Beta-lactamase VIM-1 = Beta-lactamase VIM-1 (Pseudomonas aeruginosa, UniProt Q9XAY4); assay: Inhibition of Pseudomonas aeruginosa VIM-1 beta-lactamase after 10 mins; procedure, shortened: as §2
Escherichia coli [10] = assay: Antimicrobial activity against Escherichia coli XL1-Blue harboring pGEM-T carrying aacA4 gene by Etest method; assay type: functional
Escherichia coli [11] = assay: Antimicrobial activity against Escherichia coli XL1-Blue harboring pGEM-T carrying aacA4 Ala108Thr mutant gene by Etest method; assay type: functional

Row | Compound | MIC (Escherichia coli [1]) [µg/mL] | MIC (Escherichia coli [2]) [µg/mL] | MIC (Pseudomonas aeruginosa [3]) [µg/mL] | MIC (Escherichia coli [4]) [µg/mL] | MIC (Pseudomonas aeruginosa [5]) [µg/mL] | MIC (Pseudomonas aeruginosa [6]) [µg/mL] | MIC (Pseudomonas aeruginosa [7]) [µg/mL] | MIC (Pseudomonas aeruginosa [8]) [µg/mL] | pIC50 [9] | pIC50 (Beta-lactamase VIM-1) | MIC (Escherichia coli [10]) [µg/mL] | MIC (Escherichia coli [11]) [µg/mL]
1 | CO/N=C(\C(=O)N[C@@H]1C(=O)N2C(C(=O)[O-])=C(C[N+]3(C)CCCC3)CS[C@H]12)c1csc(N)n1 | 1 (≈ 2.08 µM) | 0.19 (≈ 0.395 µM) | > 256 | 12 (≈ 25 µM) | 32 (≈ 66.6 µM) | 1 (≈ 2.08 µM) | 64 (≈ 133 µM) | > 256 |  |  |  | 
2 | O=C(O)c1cccc(C(=O)O)n1 [DIPICOLINIC ACID] |  |  |  |  |  |  |  |  | 4.32 | 4.38 |  | 
3 | C[C@H]1[C@H](NC(=O)/C(=N\OC(C)(C)C(=O)O)c2csc(N)n2)C(=O)N1S(=O)(=O)O [AZTREONAM] | 0.125 (≈ 0.287 µM) | 0.19 (≈ 0.436 µM) | 1.5 (≈ 3.44 µM) | 0.125 (≈ 0.287 µM) | 4 (≈ 9.19 µM) | 1 (≈ 2.3 µM) | 1.5 (≈ 3.44 µM) | 24 (≈ 55.1 µM) |  |  |  | 
4 | GENTAMICIN |  | 0.19 |  |  | > 256 |  |  | 48 |  |  | 1 | 1
5 | C[C@@H](O)[C@H]1C(=O)N2C(C(=O)O)=C(S[C@@H]3CN[C@H](C(=O)N(C)C)C3)[C@H](C)[C@H]12 [MEROPENEM] | 0.19 (≈ 0.495 µM) | 0.064 (≈ 0.167 µM) | > 32 | 0.25 (≈ 0.652 µM) | 12 (≈ 31.3 µM) | 0.38 (≈ 0.991 µM) | > 32 | > 32 |  |  |  | 
6 | C[C@@H](O)[C@H]1C(=O)N2C(C(=O)O)=C(SCCNC=N)C[C@H]12 [IMIPENEM ANHYDROUS] | 1 (≈ 3.34 µM) | 0.25 (≈ 0.835 µM) | > 32 | 1 (≈ 3.34 µM) | 24 (≈ 80.2 µM) | 1.5 (≈ 5.01 µM) | > 32 | > 32 |  |  |  | 
7 | NCC[C@H](O)C(=O)N[C@@H]1C[C@H](N)[C@@H](O[C@H]2O[C@H](CN)[C@@H](O)[C@H](O)[C@H]2O)[C@H](O)[C@H]1O[C@H]1O[C@H](CO)[C@@H](O)[C@H](N)[C@H]1O [AMIKACIN] |  | 0.75 (≈ 1.28 µM) |  |  | 16 (≈ 27.3 µM) |  |  | 3 (≈ 5.12 µM) |  |  | 0.75 (≈ 1.28 µM) | 0.75 (≈ 1.28 µM)
8 | CC(C)(O/N=C(\C(=O)N[C@@H]1C(=O)N2C(C(=O)[O-])=C(C[n+]3ccccc3)CS[C@H]12)c1csc(N)n1)C(=O)O [CEFTAZIDIME] | 6 (≈ 11 µM) | 0.38 (≈ 0.695 µM) | > 256 | 32 (≈ 58.5 µM) | 32 (≈ 58.5 µM) | 1 (≈ 1.83 µM) | 128 (≈ 234 µM) | > 256 |  |  |  | 
9 | O=C(O)c1cn(C2CC2)c2cc(N3CCNCC3)c(F)cc2c1=O [CIPROFLOXACIN] |  | 0.064 (≈ 0.193 µM) |  |  | > 32 |  |  | > 32 |  |  | 0.064 (≈ 0.193 µM) | 0.064 (≈ 0.193 µM)
10 | c1cnc2c(c1)ccc1cccnc12 [PHENANTHROLINE] |  |  |  |  |  |  |  |  | 4.16 | 4.14 |  | 
11 | NC[C@H]1O[C@H](O[C@H]2[C@H](O)[C@@H](O[C@H]3O[C@H](CO)[C@@H](O)[C@H](N)[C@H]3O)[C@H](N)C[C@@H]2N)[C@H](N)C[C@@H]1O [TOBRAMYCIN] |  | 0.25 (≈ 0.535 µM) |  |  | 48 (≈ 103 µM) |  |  | 16 (≈ 34.2 µM) |  |  | 2 (≈ 4.28 µM) | 2 (≈ 4.28 µM)
12 | CO/N=C(\C(=O)N[C@@H]1C(=O)N2C(C(=O)O)=C(COC(C)=O)CS[C@H]12)c1csc(N)n1 [CEFOTAXIME] | > 256 | 0.19 (≈ 0.417 µM) | > 256 | > 256 | > 256 | 16 (≈ 35.1 µM) | > 256 | > 256 |  |  |  | 
13 | O=C(O)CN(CCN(CC(=O)O)CC(=O)O)CC(=O)O [EDETIC ACID] |  |  |  |  |  |  |  |  | 3.60 | 5.03 |  | 
